ChEMBL document CHEMBL1165950, “Design and synthesis of new potent anticancer pyrazoles with high FLT3 kinase inhibitory selectivity” (Bioorg Med Chem, 2010)

What was measured:
Type in all cases: functional
KM12 [1] = assay: Cytotoxicity against human KM12 cells assessed as cell growth at 10 uM after 48 hrs by sulforhodamine B assay; conditions: KM12, 48 h, read-out: Activity
NCI-H226 = assay: Cytotoxicity against human NCI-H226 cells assessed as cell growth at 10 uM; conditions: read-out: Activity
How it was run: (§1)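 NCI-60 screen: cells grown in RPMI 1640 with 5% FBS and 2 mM L-glutamine, plated at 5000–40,000 cells/well according to doubling time, and preincubated 24 h at 37 °C, 5% CO2. The single 10 µM dose (DMSO stock) was added, then incubated 48 h. Cells were TCA-fixed and stained with 0.4% SRB, read at 515 nm, and growth % calculated against time-zero and control plates.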

A549 = assay: Cytotoxicity against human A549 cells assessed as cell growth at 1 uM after 48 hrs by sulforhodamine B assay; conditions: A549, 48 h, read-out: Activity
How it was run: (§2)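 NCI-60 five-dose screen. Cells were grown in RPMI 1640 with 5% FBS and 2 mM L-glutamine, plated at 5000–40,000 cells/well and preincubated for 24 h. Time-zero plates were TCA-fixed. DMSO-solubilized drug was added at five concentrations (10-fold or ½-log serial dilutions) for 48 h at 37 °C, 5% CO2. Cells were TCA-fixed, stained with 0.4% SRB and read at 515 nm. Percent growth used time-zero, control and test absorbances.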

LOX IMVI = assay: Cytotoxicity against human LOXIMVI cells assessed as cell growth at 10 uM after 48 hrs by sulforhodamine B assay; conditions: read-out: Activity
UACC-257 [2] = assay: Growth inhibition of human UACC257 cells after 48 hrs by sulforhodamine B assay; conditions: UACC-257, 48 h; for CC50: read-out: LC50 (the source's name)
How it was run: (§3)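 NCI 60-cell screen, five-dose mode. Cells grown in RPMI 1640 with 5% FBS and 2 mM L-glutamine and plated at 5000-40,000 cells/well according to doubling time. After 24 h preincubation, a Tz plate was TCA-fixed. Five concentrations (10-fold or 1/2 log dilutions) were applied for 48 h at 37 °C. SRB staining read at 515 nm. IC50 taken from [(Ti-Tz)/(C-Tz)]×100 = 50.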

OVCAR-8 = assay: Cytotoxicity against human OVCAR8 cells assessed as cell growth at 10 uM; conditions: read-out: Activity; how it was run: as §1
KM12 [3] = assay: Cytotoxicity against human KM12 cells assessed as cell growth at 1 uM after 48 hrs by sulforhodamine B assay; conditions: KM12, 48 h, read-out: Activity
IGROV-1 [4] = assay: Growth inhibition of human IGROV1 cells after 48 hrs by sulforhodamine B assay; conditions: IGROV-1, 48 h; for CC50: read-out: LC50 (the source's name); how it was run: as §3
M14 = assay: Cytotoxicity against human M14 cells assessed as cell growth at 100 nM after 48 hrs by sulforhodamine B assay; conditions: M14, 48 h, read-out: Activity
OVCAR-4 [5] = assay: Growth inhibition of human OVCAR4 cells after 48 hrs by sulforhodamine B assay; conditions: OVCAR-4, 48 h; for CC50: read-out: LC50 (the source's name); how it was run: as §3
IGROV-1 [6] = assay: Cytotoxicity against human IGROV1 cells assessed as cell growth at 0.001 uM after 48 hrs by sulforhodamine B assay; conditions: IGROV-1, 48 h, read-out: Activity
SNB-75 = assay: Cytotoxicity against human SNB75 cells assessed as cell growth at 100 nM after 48 hrs by sulforhodamine B assay; conditions: SNB-75, 48 h, read-out: Activity
SK-MEL-5 [7] = assay: Cytotoxicity against human SK-MEL-5 cells assessed as cell growth at 100 nM after 48 hrs by sulforhodamine B assay; conditions: SK-MEL-5, 48 h, read-out: Activity
OVCAR-4 [8] = assay: Cytotoxicity against human OVCAR4 cells assessed as cell growth at 0.001 uM after 48 hrs by sulforhodamine B assay; conditions: OVCAR-4, 48 h, read-out: Activity
EKVX = assay: Cytotoxicity against human EKVX cells assessed as cell growth at 0.01 uM after 48 hrs by sulforhodamine B assay; conditions: read-out: Activity
DU-145 [9] = assay: Growth inhibition of human DU145 cells after 48 hrs by sulforhodamine B assay; conditions: DU-145, 48 h
How it was run: (§4)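 NCI five-dose SRB assay in RPMI 1640 with 5% FBS and 2 mM L-glutamine. Cells were preincubated 24 h, then exposed 48 h at 37 °C to five concentrations (10-fold or half-log serial dilutions from DMSO stocks). TCA fixation, SRB staining, and absorbance at 515 nm followed. IC50 was taken where [(Ti−Tz)/(C−Tz)]×100 = 50, with Tz as time-zero cell density.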

Malme-3M = assay: Cytotoxicity against human MALME-3M cells assessed as cell growth at 0.01 uM after 48 hrs by sulforhodamine B assay; conditions: read-out: Activity
OVCAR-3 = assay: Cytotoxicity against human OVCAR-3 cells assessed as cell growth at 1 uM after 48 hrs by sulforhodamine B assay; conditions: OVCAR-3, 48 h, read-out: Activity
SK-MEL-5 [10] = assay: Cytotoxicity against human SK-MEL-5 cells assessed as cell growth at 0.01 uM after 48 hrs by sulforhodamine B assay; conditions: SK-MEL-5, 48 h, read-out: Activity
SW-620 = assay: Cytotoxicity against human SW620 cells assessed as cell growth at 10 uM; conditions: read-out: Activity; how it was run: as §1
UACC-62 = assay: Cytotoxicity against human UACC62 cells assessed as cell growth at 100 nM after 48 hrs by sulforhodamine B assay; conditions: UACC-62, 48 h, read-out: Activity
DU-145 [11] = assay: Cytotoxicity against human DU145 cells assessed as cell growth at 10 uM after 48 hrs by sulforhodamine B assay; conditions: DU-145, 48 h, read-out: Activity
[12] = Cytotoxicity against human Hs 578T cells assessed as cell growth at 100 nM after 48 hrs by sulforhodamine B assay; conditions: read-out: Activity
BT-549 = assay: Growth inhibition of human BT549 cells after 48 hrs by sulforhodamine B assay; conditions: BT-549, 48 h; for CC50: read-out: LC50 (the source's name); how it was run: as §4
A498 = assay: Cytotoxicity against human A498 cells assessed as cell growth at 100 nM after 48 hrs by sulforhodamine B assay; conditions: A498, 48 h, read-out: Activity; how it was run: as §2
T47D = assay: Cytotoxicity against human T47D cells assessed as cell growth at 0.001 uM after 48 hrs by sulforhodamine B assay; conditions: read-out: Activity
ACHN = assay: Cytotoxicity against human ACHN cells assessed as cell growth at 100 nM after 48 hrs by sulforhodamine B assay; conditions: read-out: Activity; how it was run: as §2
U-251 = assay: Cytotoxicity against human U251 cells assessed as cell growth at 0.01 uM after 48 hrs by sulforhodamine B assay; conditions: U-251, 48 h, read-out: Activity
UACC-257 [13] = assay: Cytotoxicity against human UACC257 cells assessed as cell growth at 1 uM after 48 hrs by sulforhodamine B assay; conditions: UACC-257, 48 h, read-out: Activity

SMILES | growth at 10 µM (KM12 [1]) [%] | growth at 10 µM (NCI-H226) [%] | growth at 1 µM (A549) [%] | growth at 10 µM (LOX IMVI) [%] | GI50 (UACC-257 [2]) [µM] | TGI (UACC-257 [2]) [µM] | CC50 (UACC-257 [2]) [µM] | growth at 10 µM (OVCAR-8) [%] | growth at 1 µM (KM12 [3]) [%] | GI50 (IGROV-1 [4]) [µM] | TGI (IGROV-1 [4]) [µM] | CC50 (IGROV-1 [4]) [µM] | growth at 0.1 µM (M14) [%] | GI50 (OVCAR-4 [5]) [µM] | TGI (OVCAR-4 [5]) [µM] | CC50 (OVCAR-4 [5]) [µM] | growth at 0.001 µM (IGROV-1 [6]) [%] | growth at 0.1 µM (SNB-75) [%] | growth at 0.1 µM (SK-MEL-5 [7]) [%] | growth at 0.001 µM (OVCAR-4 [8]) [%] | other results
COc1cc(C)cc(-c2c(-c3ccnc(-c4ccc(C(C)=O)cc4)c3)cnn2CC#N)c1 | 10 | 83.7 | 25 | 21 | 5.24 | > 100 | > 100 | 80.1 | 9 | 3.57 | > 100 | > 100 | 79 | 5.13 | > 100 | > 100 | 107 | 76 | 85 | 102 | growth at 0.01 µM (EKVX): 97%; GI50 (DU-145 [9]): 3.42 µM; LC50 (DU-145 [9]): > 100 µM; TGI (DU-145 [9]): > 100 µM; growth at 0.01 µM (Malme-3M): 93%; growth at 1 µM (OVCAR-3): -10%; growth at 0.01 µM (SK-MEL-5 [10]): 94%; growth at 10 µM (SW-620): 56.1%; growth at 0.1 µM (UACC-62): 89%; growth at 10 µM (DU-145 [11]): 15%; growth at 0.1 µM [12]: 71%; GI50 (BT-549): 3.12 µM; TGI (BT-549): > 100 µM; CC50 (BT-549): > 100 µM; growth at 0.1 µM (A498): 65%; growth at 0.001 µM (T47D): 93%; growth at 0.1 µM (ACHN): 90%; growth at 0.01 µM (U-251): 89%; growth at 1 µM (UACC-257 [13]): 38%
Cc1cc(O)cc(-c2nn(CC#N)cc2-c2ccnc(-c3ccc(N(C)C)cc3)c2)c1 | -97 | 35.8 | 23 | -87 | 4.35 | 35.6 | > 100 | 45 | -9 | 3.91 | 24.8 | > 100 | 82 | 4.85 | > 100 | > 100 | 107 | 77 | 82 | 104 | growth at 0.01 µM (EKVX): 86%; GI50 (DU-145 [9]): 2.75 µM; LC50 (DU-145 [9]): 53.2 µM; TGI (DU-145 [9]): 8.57 µM; growth at 0.01 µM (Malme-3M): 92%; growth at 1 µM (OVCAR-3): -40%; growth at 0.01 µM (SK-MEL-5 [10]): 90%; growth at 10 µM (SW-620): 25%; growth at 0.1 µM (UACC-62): 87%; growth at 10 µM (DU-145 [11]): -66%; growth at 0.1 µM [12]: 82%; GI50 (BT-549): 2.77 µM; TGI (BT-549): 12.1 µM; CC50 (BT-549): > 100 µM; growth at 0.1 µM (A498): 92%; growth at 0.001 µM (T47D): 93%; growth at 0.1 µM (ACHN): 93%; growth at 0.01 µM (U-251): 94%; growth at 1 µM (UACC-257 [13]): 31%
COc1cc(C)cc(-c2nn(CC#N)cc2-c2ccnc(-c3ccc(N(C)C)cc3)c2)c1 | -70 | 24.9 | 14 | -23 | 0.448 | > 100 | > 100 | 12 | -37 | 0.402 | 30.1 | > 100 | -12 | 0.549 | > 100 | > 100 | 103 | -8 | -22 | 106 | growth at 0.01 µM (EKVX): 89%; GI50 (DU-145 [9]): 0.319 µM; LC50 (DU-145 [9]): > 100 µM; TGI (DU-145 [9]): 1.11 µM; growth at 0.01 µM (Malme-3M): 91%; growth at 1 µM (OVCAR-3): -41%; growth at 0.01 µM (SK-MEL-5 [10]): 104%; growth at 10 µM (SW-620): 21.9%; growth at 0.1 µM (UACC-62): 18%; growth at 10 µM (DU-145 [11]): -48%; growth at 0.1 µM [12]: -19%; GI50 (BT-549): 1.62 µM; TGI (BT-549): 7.33 µM; CC50 (BT-549): > 100 µM; growth at 0.1 µM (A498): -8%; growth at 0.001 µM (T47D): 102%; growth at 0.1 µM (ACHN): 29%; growth at 0.01 µM (U-251): 105%; growth at 1 µM (UACC-257 [13]): 48%
